Converted amounts (≈) assume the structure as drawn. The source made the active and inactive calls. The rule behind the calls is not given here.
What was measured:
[1] = Intrinsic clearance in mouse liver microsomes at 5 uM after 60 mins in presence of NADPH by LC-MS/MS analysis; type: ADME, Microsome; settings: read-out: CLH
Summary of the method: (§1)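 Compound at 5 µM with 1 mg/mL human or mouse liver microsomes plus an NADPH-regenerating system, in 100 mM potassium phosphate at 37°C. Reactions were stopped with acetonitrile at sampling times. Percent remaining versus time 0 was measured by HPLC, in duplicate.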

[2] = Intrinsic clearance in human liver microsomes at 5 uM after 60 mins in presence of NADPH by LC-MS/MS analysis; type: ADME, Microsome; settings: read-out: CLH; summary of the method: as §1
[3] = Initial plasma concentration in mouse at 1 to 2 mg/kg, iv by LC/MS/MS analysis; type: ADME, organism-based
Summary of the method: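 Male ICR mice (n = 3) dosed iv via the tail vein at 2 or 1 mg/kg in 30% PEG400 and 5% ethanol in water. Jugular blood was collected into heparin and the plasma separated. Plasma levels were measured by LC/MS/MS after acetonitrile precipitation, and parameters were derived by noncompartmental software.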

[4] = AUC (0 to infinity) in mouse at 1 to 2 mg/kg, iv by LC/MS/MS analysis; type: ADME, organism-based; settings: in vivo
Summary of the method: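 Male ICR mice (27 ± 5 g, n = 3) dosed iv via tail vein at 2 or 1 mg/kg in 30% PEG400/5% ethanol in water. Jugular blood (0.3 mL, heparin) sampled at set times over 24 h or more; plasma separated, acetonitrile-precipitated, drug quantified by LC/MS/MS; parameters from noncompartmental-type software estimation.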

[5] = Solubility of the compound […] after 24 hrs by UV-based HPLC analysis; type: physicochemical; settings: DMSO
Summary of the method: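 Solubility in water: DMSO stock aliquots diluted into water, shaken 24 h at room temperature, filtered through 0.45 µm nylon, then quantified by HPLC-UV with a C18 column and 70% ACN. Run in triplicate.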

[6] = Protein binding in mouse plasma; type: ADME, cell-free; settings: read-out: PPB (converted)
[7] = Protein binding in human plasma; type: ADME, cell-free; settings: read-out: PPB (converted)
[8] = Stability in human plasma assessed as parent compound remaining; type: ADME, cell-free
[9] = Antitumor activity against AXL expressing mouse MXT cells allografted in mouse assessed as survival time at 5 mg/kg, ip qd administered 21 consecutive days (reference value: 100%); type: functional
Summary of the method: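 MXT mammary tumour cells implanted subcutaneously and staged to about 125 mm3. Dosing then began: once daily ip for 21 consecutive days, at 5 or 15 mg/kg, alongside a vehicle group, with 7 animals per group. Survival in days was recorded for each animal and given as mean ± SD, and as T/C% against the vehicle group (vehicle = 100%).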

[10] = target: Serine/threonine-protein kinase SIK2 (Homo sapiens, UniProt Q9H0K1); assay: Binding affinity to QIK in SILAC-labeled human MDA-MB-231 cells lysate by mass spectrometry based kinAffinity assay; type: subcellular
Chain of Serine/threonine-protein kinase SIK2 (Q9H0K1 whole entry): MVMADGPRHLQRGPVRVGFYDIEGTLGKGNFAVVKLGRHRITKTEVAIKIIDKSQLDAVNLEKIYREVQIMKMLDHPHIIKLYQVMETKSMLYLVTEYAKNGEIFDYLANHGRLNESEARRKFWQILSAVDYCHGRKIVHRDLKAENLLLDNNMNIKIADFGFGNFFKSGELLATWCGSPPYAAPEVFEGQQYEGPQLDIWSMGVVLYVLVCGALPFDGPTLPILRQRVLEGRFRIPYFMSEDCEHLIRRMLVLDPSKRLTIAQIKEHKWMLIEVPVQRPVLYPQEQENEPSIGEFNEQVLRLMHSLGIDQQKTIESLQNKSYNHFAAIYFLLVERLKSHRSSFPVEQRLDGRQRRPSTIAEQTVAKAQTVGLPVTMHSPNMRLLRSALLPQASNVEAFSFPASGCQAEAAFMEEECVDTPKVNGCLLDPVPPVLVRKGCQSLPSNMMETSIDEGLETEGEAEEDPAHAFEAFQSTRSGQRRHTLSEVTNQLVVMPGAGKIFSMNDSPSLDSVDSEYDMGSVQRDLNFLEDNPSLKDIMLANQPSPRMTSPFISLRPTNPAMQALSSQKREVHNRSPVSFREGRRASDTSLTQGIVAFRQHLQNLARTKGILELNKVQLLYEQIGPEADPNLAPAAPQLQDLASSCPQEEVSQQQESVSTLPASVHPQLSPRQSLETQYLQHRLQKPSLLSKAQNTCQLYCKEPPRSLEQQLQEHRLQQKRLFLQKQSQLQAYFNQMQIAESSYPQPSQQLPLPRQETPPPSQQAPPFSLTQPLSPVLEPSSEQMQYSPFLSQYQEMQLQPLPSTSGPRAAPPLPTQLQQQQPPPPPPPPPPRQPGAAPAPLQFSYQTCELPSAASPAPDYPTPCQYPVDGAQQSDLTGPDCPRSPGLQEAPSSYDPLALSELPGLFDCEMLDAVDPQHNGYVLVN
Summary of the method: (§2)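 MDA-MB-231 lysate applied to KinAffinity matrix of immobilized broadband kinase inhibitors at graded densities to obtain BC50 per target. Competition then run with increasing free compound to give CC50; Kd derived by Cheng-Prusoff. Two competition experiments in parallel to check equilibrium, one with lysate pre-incubated with compound before adding matrix. Quantitation by mass spectrometry.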

Focal adhesion kinase 1 = Focal adhesion kinase 1 (Homo sapiens, UniProt Q05397); assay: Binding affinity to FAK in SILAC-labeled human MDA-MB-231 cells lysate by mass spectrometry based kinAffinity assay; type: subcellular
Chain of Focal adhesion kinase 1 (Q05397 whole entry): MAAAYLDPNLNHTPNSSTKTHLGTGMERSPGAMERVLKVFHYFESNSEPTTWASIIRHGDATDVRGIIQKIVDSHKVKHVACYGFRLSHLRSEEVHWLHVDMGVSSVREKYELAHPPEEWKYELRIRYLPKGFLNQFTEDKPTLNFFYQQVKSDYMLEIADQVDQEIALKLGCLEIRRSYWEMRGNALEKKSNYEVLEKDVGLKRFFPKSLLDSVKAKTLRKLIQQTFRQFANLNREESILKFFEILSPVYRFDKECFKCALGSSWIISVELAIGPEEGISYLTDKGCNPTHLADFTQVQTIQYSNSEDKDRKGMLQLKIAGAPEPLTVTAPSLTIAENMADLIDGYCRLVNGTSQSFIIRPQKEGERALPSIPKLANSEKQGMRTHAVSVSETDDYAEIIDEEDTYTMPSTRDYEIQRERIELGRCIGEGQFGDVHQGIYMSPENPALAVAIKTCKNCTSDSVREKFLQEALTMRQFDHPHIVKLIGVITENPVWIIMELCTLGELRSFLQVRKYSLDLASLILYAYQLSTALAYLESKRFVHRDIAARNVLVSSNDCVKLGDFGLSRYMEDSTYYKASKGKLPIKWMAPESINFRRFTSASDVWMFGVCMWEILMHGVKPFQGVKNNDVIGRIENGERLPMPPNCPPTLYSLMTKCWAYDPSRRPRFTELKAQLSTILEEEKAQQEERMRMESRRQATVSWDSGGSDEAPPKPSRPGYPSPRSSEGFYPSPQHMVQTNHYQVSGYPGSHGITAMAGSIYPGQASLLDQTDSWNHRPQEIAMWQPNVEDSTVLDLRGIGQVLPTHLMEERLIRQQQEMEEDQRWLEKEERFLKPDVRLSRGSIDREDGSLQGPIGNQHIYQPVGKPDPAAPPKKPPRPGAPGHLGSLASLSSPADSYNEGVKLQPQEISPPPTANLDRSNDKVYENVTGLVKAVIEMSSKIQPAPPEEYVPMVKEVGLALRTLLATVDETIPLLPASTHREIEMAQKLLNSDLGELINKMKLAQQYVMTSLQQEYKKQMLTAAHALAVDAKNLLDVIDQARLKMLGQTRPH
Summary of the method: (§3)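 Chemical proteomics: MDA-MB-231 lysate bound to matrix of immobilized broad kinase inhibitors at several densities (BC50), then competed with increasing free compound (CC50); proteins quantified by mass spectrometry, Kd via Cheng-Prusoff. Two competition formats run in parallel to check equilibrium.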

[11] = target: TRAF family member-associated NF-kappa-B activator (Homo sapiens, UniProt Q92844); assay: Binding affinity to TANK in SILAC-labeled human MDA-MB-231 cells lysate by mass spectrometry based kinAffinity assay; type: subcellular; summary of the method: as §2
[12] = target: Ribosomal protein S6 kinase alpha-1 (Homo sapiens, UniProt Q15418); assay: Binding affinity to RPS6KA1 in SILAC-labeled human MDA-MB-231 cells lysate by mass spectrometry based kinAffinity assay; type: subcellular; summary of the method: as §2
[13] = target: Serine/threonine-protein kinase MARK2 (Homo sapiens, UniProt Q7KZI7); assay: Binding affinity to MARK2 in SILAC-labeled human MDA-MB-231 cells lysate by mass spectrometry based kinAffinity assay; type: subcellular; summary of the method: as §3
[14] = target: Epidermal growth factor receptor (Homo sapiens, UniProt P00533); assay: Binding affinity to EGFR in SILAC-labeled human MDA-MB-231 cells lysate by mass spectrometry based kinAffinity assay; type: subcellular; summary of the method: as §3
Chain of Epidermal growth factor receptor (P00533 whole entry): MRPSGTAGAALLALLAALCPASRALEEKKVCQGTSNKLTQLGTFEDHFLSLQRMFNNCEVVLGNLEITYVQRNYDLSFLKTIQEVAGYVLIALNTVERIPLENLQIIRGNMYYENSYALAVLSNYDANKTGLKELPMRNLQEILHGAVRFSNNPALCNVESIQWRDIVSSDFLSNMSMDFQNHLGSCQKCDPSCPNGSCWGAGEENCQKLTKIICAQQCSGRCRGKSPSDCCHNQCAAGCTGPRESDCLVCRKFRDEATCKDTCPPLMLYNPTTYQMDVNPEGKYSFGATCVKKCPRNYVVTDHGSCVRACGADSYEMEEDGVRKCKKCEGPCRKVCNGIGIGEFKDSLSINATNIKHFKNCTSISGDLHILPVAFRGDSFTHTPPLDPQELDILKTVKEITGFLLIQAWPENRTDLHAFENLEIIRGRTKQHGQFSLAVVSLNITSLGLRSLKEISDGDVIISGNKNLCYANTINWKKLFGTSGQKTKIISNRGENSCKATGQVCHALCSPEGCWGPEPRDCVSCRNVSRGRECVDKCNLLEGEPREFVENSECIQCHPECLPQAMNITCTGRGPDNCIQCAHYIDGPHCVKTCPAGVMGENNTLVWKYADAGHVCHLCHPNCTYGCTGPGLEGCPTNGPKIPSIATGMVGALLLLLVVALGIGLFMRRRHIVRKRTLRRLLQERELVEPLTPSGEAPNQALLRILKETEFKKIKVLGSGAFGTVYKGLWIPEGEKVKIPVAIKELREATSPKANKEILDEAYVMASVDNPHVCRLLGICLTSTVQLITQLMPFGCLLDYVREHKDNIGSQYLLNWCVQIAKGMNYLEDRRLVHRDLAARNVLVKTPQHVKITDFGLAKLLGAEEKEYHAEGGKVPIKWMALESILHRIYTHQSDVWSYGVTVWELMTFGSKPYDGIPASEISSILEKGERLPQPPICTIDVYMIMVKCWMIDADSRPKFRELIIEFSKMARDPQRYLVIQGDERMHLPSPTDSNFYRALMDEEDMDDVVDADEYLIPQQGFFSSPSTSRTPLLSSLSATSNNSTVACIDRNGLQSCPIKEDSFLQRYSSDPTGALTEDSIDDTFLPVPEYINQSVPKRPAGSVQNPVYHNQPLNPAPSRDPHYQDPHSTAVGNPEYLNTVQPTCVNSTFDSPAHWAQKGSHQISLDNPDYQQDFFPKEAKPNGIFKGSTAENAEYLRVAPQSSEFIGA

[15] = target: Tyrosine-protein kinase Fyn (Homo sapiens, UniProt P06241); assay: Binding affinity to FYN in SILAC-labeled human MDA-MB-231 cells lysate by mass spectrometry based kinAffinity assay; type: subcellular; summary of the method: as §3
Chain of Tyrosine-protein kinase Fyn (P06241 whole entry): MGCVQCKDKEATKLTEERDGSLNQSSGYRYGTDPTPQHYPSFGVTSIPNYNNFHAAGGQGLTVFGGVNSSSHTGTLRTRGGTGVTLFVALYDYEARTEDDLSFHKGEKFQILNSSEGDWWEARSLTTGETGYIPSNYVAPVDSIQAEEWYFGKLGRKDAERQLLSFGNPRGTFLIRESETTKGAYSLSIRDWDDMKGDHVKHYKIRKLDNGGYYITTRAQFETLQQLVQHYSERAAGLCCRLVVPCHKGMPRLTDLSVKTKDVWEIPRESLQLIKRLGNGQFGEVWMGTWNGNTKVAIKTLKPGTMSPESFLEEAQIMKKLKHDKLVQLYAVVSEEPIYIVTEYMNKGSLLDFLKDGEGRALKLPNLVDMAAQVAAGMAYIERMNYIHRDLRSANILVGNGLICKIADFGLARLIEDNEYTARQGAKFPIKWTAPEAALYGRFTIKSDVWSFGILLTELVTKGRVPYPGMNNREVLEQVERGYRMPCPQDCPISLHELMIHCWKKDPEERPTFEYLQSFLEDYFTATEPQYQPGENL

[16] = target: Cyclin-G-associated kinase (Homo sapiens, UniProt O14976); assay: Binding affinity to GAK in SILAC-labeled human MDA-MB-231 cells lysate by mass spectrometry based kinAffinity assay; type: subcellular; summary of the method: as §3
[17] = target: 5'-AMP-activated protein kinase subunit gamma-2 (Homo sapiens, UniProt Q9UGJ0); assay: Binding affinity to PRKAG2 in SILAC-labeled human MDA-MB-231 cells lysate by mass spectrometry based kinAffinity assay; type: subcellular; summary of the method: as §2
Chain of 5'-AMP-activated protein kinase subunit gamma-2 (Q9UGJ0 whole entry): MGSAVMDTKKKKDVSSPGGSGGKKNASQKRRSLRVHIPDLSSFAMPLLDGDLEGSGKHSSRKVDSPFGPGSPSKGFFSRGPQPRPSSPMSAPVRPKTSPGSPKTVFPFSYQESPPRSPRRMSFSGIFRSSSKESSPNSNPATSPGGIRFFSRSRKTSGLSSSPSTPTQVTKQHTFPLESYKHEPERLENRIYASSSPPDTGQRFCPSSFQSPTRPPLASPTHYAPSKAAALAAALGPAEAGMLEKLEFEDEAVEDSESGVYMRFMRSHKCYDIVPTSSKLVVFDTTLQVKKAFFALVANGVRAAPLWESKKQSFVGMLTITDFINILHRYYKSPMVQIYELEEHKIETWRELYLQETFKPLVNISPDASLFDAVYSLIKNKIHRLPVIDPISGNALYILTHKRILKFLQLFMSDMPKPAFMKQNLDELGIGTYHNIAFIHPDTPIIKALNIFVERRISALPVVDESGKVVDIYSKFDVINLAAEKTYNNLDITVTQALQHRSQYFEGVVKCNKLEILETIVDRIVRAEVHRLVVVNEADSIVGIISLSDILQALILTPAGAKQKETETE

[18] = target: Mitogen-activated protein kinase kinase kinase 20 (Homo sapiens, UniProt Q9NYL2); assay: Binding affinity to ZAK in SILAC-labeled human MDA-MB-231 cells lysate by mass spectrometry based kinAffinity assay; type: subcellular; summary of the method: as §2
[19] = target: Dual specificity mitogen-activated protein kinase kinase 5 (Homo sapiens, UniProt Q13163); assay: Binding affinity to MAP2K5 in SILAC-labeled human MDA-MB-231 cells lysate by mass spectrometry based kinAffinity assay; type: subcellular; summary of the method: as §3
[20] = target: Serine/threonine-protein kinase 10 (Homo sapiens, UniProt O94804); assay: Binding affinity to LOK in SILAC-labeled human MDA-MB-231 cells lysate by mass spectrometry based kinAffinity assay; type: subcellular; summary of the method: as §3
[21] = target: 5'-AMP-activated protein kinase catalytic subunit alpha-1 (Homo sapiens, UniProt Q13131); assay: Binding affinity to PRKAA1 in SILAC-labeled human MDA-MB-231 cells lysate by mass spectrometry based kinAffinity assay; type: subcellular; summary of the method: as §2
Chain of 5'-AMP-activated protein kinase catalytic subunit alpha-1 (Q13131 whole entry): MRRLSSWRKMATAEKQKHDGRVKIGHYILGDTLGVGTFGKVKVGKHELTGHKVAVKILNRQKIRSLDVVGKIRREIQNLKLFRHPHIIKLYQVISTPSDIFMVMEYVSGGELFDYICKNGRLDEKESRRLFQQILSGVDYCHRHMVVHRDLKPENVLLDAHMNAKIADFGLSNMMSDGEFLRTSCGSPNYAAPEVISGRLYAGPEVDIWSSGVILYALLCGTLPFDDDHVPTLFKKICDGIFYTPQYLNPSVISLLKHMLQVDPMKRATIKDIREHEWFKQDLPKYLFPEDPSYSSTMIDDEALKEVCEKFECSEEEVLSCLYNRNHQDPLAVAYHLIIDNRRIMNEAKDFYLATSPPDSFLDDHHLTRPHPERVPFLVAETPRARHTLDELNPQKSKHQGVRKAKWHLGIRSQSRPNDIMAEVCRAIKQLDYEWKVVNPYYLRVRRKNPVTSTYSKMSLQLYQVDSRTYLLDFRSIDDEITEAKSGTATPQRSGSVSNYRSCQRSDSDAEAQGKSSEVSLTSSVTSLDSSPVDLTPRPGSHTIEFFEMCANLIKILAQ

[22] = target: Tyrosine-protein kinase Tec (Homo sapiens, UniProt P42680); assay: Binding affinity to TEC in SILAC-labeled human MDA-MB-231 cells lysate by mass spectrometry based kinAffinity assay; type: subcellular; summary of the method: as §2
LIM domain kinase 1 = LIM domain kinase 1 (Homo sapiens, UniProt P53667); assay: Binding affinity to LIMK1 in SILAC-labeled human MDA-MB-231 cells lysate by mass spectrometry based kinAffinity assay; type: subcellular; summary of the method: as §3
[23] = Apparent volume of distribution in mouse at 3 mg/kg, iv by LC/MS/MS analysis; settings: in vivo, read-out: Vz
[24] = target: Tyrosine-protein kinase JAK3 (Homo sapiens) (UniProt P52333); assay: Inhibition of JAK3 (unknown origin) using fluorescence labeled peptide as substrate at 10 uM by IMAP assay
Summary of the method: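 Kinase selectivity profiling, run by a contract lab, with the test compound at 10 µmol/L in triplicate. In the IMAP format, the kinase phosphorylates a fluorescently labelled substrate peptide in solution. A binding solution of trivalent metal-based nanoparticles is then added to capture the phosphopeptide, and the drop in rotational speed is read as fluorescence polarization. Results are given as percent inhibition of each kinase.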

| Kd(free) [10] | Kd(free) (Focal adhesion kinase 1) | Kd(free) [11] | Kd(free) [12] | Kd(free) [13] | Kd(free) [14] | Kd(free) [15] | Kd(free) [16] | Kd(free) [17] | Kd(free) [18] | Kd(free) [20] | Kd(free) [21] | SMILES | microsomal CLint at 5 µM [1] | microsomal CLint at 5 µM [2] | C0 [3] | AUC(0-inf) [4] | solubility at 24 h [5] | fraction unbound [6] | fraction unbound [7] | Stability [8] | other results |
| --- | --- | --- | --- | --- | --- | --- | --- | --- | --- | --- | --- | --- | --- | --- | --- | --- | --- | --- | --- | --- | --- |
| – | – | – | – | – | – | – | – | – | – | – | – | COc1cc2c(Oc3ccc(NS(=O)(=O)c4cc(F)ccc4F)cc3F)ccnc2cc1OCCCN1CCCC(C)C1 (configuration not stated) | 19.1 µL/min/mg | 18.3 µL/min/mg | 216 ng/mL | 1400 ng·h/mL | 18 µM (≈ 11.1 µg/mL) | 0.041 | 0.015 | 99.1% | T/C [9]: 118% |
| 3545 nM | 2212 nM | 1567 nM | 5474 nM | 7086 nM | 16 nM | 38 nM | 4166 nM | 2296 nM | 3210 nM | 3039 nM | 786 nM | COc1cc2c(Oc3ccc(NS(=O)(=O)c4c(F)cccc4F)cc3F)ccnc2cc1OCCCN1CCN(C)CC1 | – | – | – | – | – | – | – | – | Kd(free) [19]: 539 nM; Kd(free) [22]: > 3674 nM; Kd(free) (LIM domain kinase 1): 93 nM |
| 4518 nM | 4445 nM | 3418 nM | 3152 nM | 4455 nM | 122 nM | 64 nM | 2448 nM | 1078 nM | 1180 nM | 3780 nM | 616 nM | COc1cc2c(Oc3ccc(NS(=O)(=O)c4cc(F)ccc4F)cc3F)ccnc2cc1OCCCN1CCN(C)CC1 | 143 µL/min/mg | 60.5 µL/min/mg | 310 ng/mL | 2650 ng·h/mL | 68.8 µM (≈ 42.4 µg/mL) | 0.028 | 0.009 | 96.3% | Vd [23]: 10.2 L/kg; Kd(free) (LIM domain kinase 1): 130 nM |
| – | – | – | – | – | – | – | – | – | – | – | – | COc1cc2c(Oc3ccc(NS(=O)(=O)c4ccccc4C(F)(F)F)cc3F)ccnc2cc1OCCCN1CCN(C)CC1 | – | – | – | – | – | – | – | – | inhibition [24]: Active |
